The source of these data is ChEMBL document CHEMBL4052596, “Dioncophyllines C2, D2, and F and Related Naphthylisoquinoline Alkaloids from the Congolese Liana Ancistrocladus ileboensis with Potent Activities against Plasmodium falciparum and against Multiple Myeloma and Leukemia Cell Lines” (J Nat Prod, 2017).

By IC50 is commonly meant the midpoint of a concentration-inhibition curve. Read a high IC50 as a need for much substance. The EC50 is the concentration that produces a half-maximal response. A high value points to a less potent agent.

Molecules are shown by their SMILES.

In one series the test system is Leishmania donovani. Nature of the series: Antiprotozoal activity against amastigote form of Leishmania donovani MHOM/ET/67/L82 after 72 hrs by Alamar Blue assay. Type of series: functional. To be noted: MHOM/ET/67/L82, 72 h. In outline:
(§1)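 In vitro tests against P. falciparum NF54, T. cruzi, T. b. rhodesiense and L. donovani, with cytotoxicity on rat skeletal myoblast L6 host cells.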

A short description of series [1]: Selectivity index, ratio of IC50 for rat L6 cells to IC50 for erythrocytic stage of Plasmodium falciparum NF54. Format: toxicity. To be noted: read-out: Ratio IC50. In outline:
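Ratio of the L6 cell IC50 to the P. falciparum IC50. Each IC50 is the mean of two independent assays.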

Series [2] deals with Plasmodium falciparum. Nature of the series: Antiprotozoal activity against erythrocytic stage of chloroquine and pyrimethamine resistant Plasmodium falciparum K1 after 48 hrs by [3H]- hypoxanthine incorporation assay. Type of series: functional.
Series [3] has as its system Trypanosoma brucei rhodesiense. Nature of the series: Antiprotozoal activity against patient derived Trypanosoma brucei rhodesiense STIB 900 bloodstream form after 72 hrs by Alamar Blue assay. Type of series: functional. As to conditions: STIB 900, 72 h. In outline:
as §1

The next series concerns PBMC. The experiment in a line: Induction of apoptosis in human PBMC after 3 days by V-FITC/ propidium iodide staining-based flow cytometric analysis. As to conditions: 72 h. Type of series: cell-based. In outline:
(§2)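 INA-6 multiple myeloma cells, or mononuclear cells from the peripheral blood of healthy donors, exposed to a range of concentrations for 3 d, with melphalan as reference. Cells stained 10 min with annexin V-FITC and PI in HEPES binding buffer pH 7.4 (140 mM NaCl, 2.5 mM CaCl2), then analysed by flow cytometry. The annexin/PI double-negative fraction counted as viable, and EC50 derived from dose-response curves.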

The nature of series [4]: Selectivity index, ratio of IC50 for rat L6 cells to IC50 for erythrocytic stage of chloroquine and pyrimethamine resistant Plasmodium falciparum K1. As to conditions: read-out: Ratio IC50. Type of series: toxicity. In outline:
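Selectivity index: IC50 toward rat skeletal myoblast L6 cells (in vitro cytotoxicity, previously published method) divided by IC50 against P. falciparum K1; each IC50 is the mean of two independent assays.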

The test system of series [5] is Plasmodium falciparum. The experiment in a line: Antiprotozoal activity against erythrocytic stage of Plasmodium falciparum NF54 after 48 hrs by [3H]- hypoxanthine incorporation assay. Type of series: functional. In outline: as §1
Another series deals with L6. The experiment in a line: Cytotoxicity against rat L6 cells after 72 hrs by Alamar Blue assay. Type of series: cell-based. As to conditions: L6, 72 h. In outline: as §1
(In general: The colour change of resazurin is a common sign of viable cells or microbes.)

Series [6] is described as follows: Induction of apoptosis in human INA-6 cells after 3 days by V-FITC/ propidium iodide staining-based flow cytometric analysis. Format: functional, cell-based. In outline: as §2
In a further series the test system is Trypanosoma cruzi. Nature of the series: Antiprotozoal activity against trypomastigote stage of Trypanosoma cruzi Tulahuen C2C4 infected in rat L6 cells using preincubated for 96 hrs by CPRG/Nonidet-based inverted microscopy. Type of series: functional, cell-based. In outline: as §1
Series [7] is described as follows: Resistance index, ratio of IC50 for human CEM/ADR5000 cells to IC50 for human CCRF-CEM cells. Type of series: functional. In outline: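 Degree of resistance is the IC50 for CEM/ADR5000 divided by the IC50 for CCRF-CEM. Both come from resazurin viability dose-response curves over three independent experiments.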
In series [8] the test system is CCRF-CEM. Nature of the series: Growth inhibition of human CCRF-CEM cells at 10 uM by resazurin assay relative to control. Type of series: functional. To be noted: read-out: GI. In outline: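 Drug-sensitive CCRF-CEM leukemia cells treated at a single concentration of 10 μM, with doxorubicin as reference and DMSO vehicle (under 1.0%) as negative control. Viability read by resazurin fluorescence (ex 544, em 590 nm) relative to untreated cells. Three independent experiments, six parallel measurements each.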

The test system of a further series is ADR5000 cell line. Nature of the series: Growth inhibition of human multi-drug resistant CEM/ADR5000 cells by resazurin assay. Type of series: functional, cell-based. In outline: (§3)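 CCRF-CEM cells and the P-glycoprotein-overexpressing multidrug-resistant subline CEM/ADR5000 treated over a range of concentrations, with doxorubicin as positive control and DMSO (under 1.0%) as negative control. Resazurin fluorescence read at ex 544/em 590 nm against untreated cells. IC50 taken from a calibration curve by linear regression. Mean ± SD of three independent experiments, six parallel measurements each.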

Series [9] deals with CCRF-CEM. Nature of the series: Growth inhibition of human CCRF-CEM cells by resazurin assay. Type of series: functional, cell-based. In outline:
as §3

On to `COc1ccc(-c2ccc(O)c3c2C[C@@H](C)N[C@H]3C)c2cc(C)cc(OC)c12`, for which the IC50 came out at 107 µM with Leishmania donovani; 0.045 µM in the series with Plasmodium falciparum [2]; 0.585 µM in [3]; 0.09 µM in the series on Plasmodium falciparum [5]; 14.5 µM with L6; 14.6 µM in the series on Trypanosoma cruzi. Besides, the figures for the selectivity ratio in [1] and in series [4] were 161 and 323, respectively. For the same compound, the EC50 in the series with PBMC was determined as 16 µM; in series [6] (Homo sapiens, INA-6, 72 h), 21 µM.

For `O=C(Cn1ccnc1[N+](=O)[O-])NCc1ccccc1` [BENZNIDAZOLE], the concentration for half-maximal inhibition (IC50) with Trypanosoma cruzi was 2.32 µM.

For `COc1cc2c(c(OC)c1-c1c(C)cc(OC)c3c(OC)cccc13)[C@@H](C)N[C@@H](C)C2`, the half-inhibitory concentration (IC50) came out at 25.4 µM with Leishmania donovani; 0.313 µM in series [3]; 0.726 µM in the series on Plasmodium falciparum [5]; 30 µM in the series on L6; 12.4 µM with Trypanosoma cruzi. Moreover, in [1], the selectivity ratio was 41. Moreover, in series [6] (Homo sapiens, INA-6, 72 h), the response was half-maximal at 4.8 µM (EC50).

For `COc1cccc2c(-c3ccc4c(c3O)[C@@H](C)N[C@H](C)C4)c(C)cc(OC)c12` [DIONCOPHYLLINE A], the “Ratio IC50” value in series [7] was 2.1. The inhibition of growth at 10 µM with CCRF-CEM [8] was < 50%. In addition, the half-inhibitory concentration (IC50) was found to be 0.52 µM in the series on ADR5000 cell line and 0.243 µM in the series with CCRF-CEM [9]. In series [6] (Homo sapiens, INA-6, 72 h), the EC50 is 0.22 µM.

As for `COc1cc2c(c(O)c1-c1c(C)cc(OC)c3c(OC)cccc13)C(C)=N[C@H](C)C2`, the IC50 with Leishmania donovani was found to be 146 µM; in series [3], 22.7 µM; in the series on Plasmodium falciparum [5] it was 6.51 µM; in the series on L6, 34.9 µM; in the series with Trypanosoma cruzi, 104 µM. Further, the selectivity ratio in [1] was 5.4.

Take `COc1cccc2c(-c3ccc4c(c3O)[C@@H](C)N(C(C)=O)[C@H](C)C4)c(C)cc(OC)c12` [N-ACETYLDIONCOPHYLLINE A]: in series [6] (Homo sapiens, INA-6, 72 h), the 50% effective concentration (EC50) is 0.8 µM.

As for `COc1cc(C)c(-c2ccc(O)c3c2C[C@@H](C)N[C@@H]3C)c2cccc(O)c12` [DIONCOPHYLLINE C], the half-maximal effective concentration (EC50) in the series on PBMC came to 9 µM; in [6] (Homo sapiens, INA-6, 72 h), 7.5 µM.

For the compound `COc1cccc2c(-c3ccc(O)c4c3C[C@@H](C)N[C@H]4C)c(C)cc(OC)c12`, the half-maximal inhibitory concentration (IC50) is 228 µM in the series on Leishmania donovani; 4.83 µM in [3]; 0.702 µM with Plasmodium falciparum [5]; 43.3 µM in the series with L6; 44.5 µM in the series with Trypanosoma cruzi. Also, the selectivity ratio in series [1] stood at 61.7.

With `N[C@@H](Cc1ccc(N(CCCl)CCCl)cc1)C(=O)O`, it took 2 µM to reach a half-maximal effect in series [6] (Homo sapiens, INA-6, 72 h) (EC50).

`COc1cccc2c(-c3ccc4c(c3O)[C@@H](C)N[C@H](C)C4)c(C)cc(O)c12` (stereo in doubt; P-11) came in with an EC50 in series [6] (ina-6) of 2.7 µM.

As to `COc1cccc2c1C(=O)c1c(O)c3c(c(O)c1C2=O)C[C@@](O)(C(=O)CO)C[C@@H]3O[C@H]1C[C@H](N)[C@H](O)[C@H](C)O1` [DOXORUBICIN], in series [7], the “Ratio IC50” value worked out at 1769. In addition, the IC50 in the series with ADR5000 cell line was 30.1 µM; with CCRF-CEM [9], 0.017 µM.

In turn, `COc1cc(C)c(-c2ccc3c(c2O)[C@@H](C)N[C@H](C)C3)c2cccc(O)c12` displayed an EC50 in [6] (Homo sapiens, INA-6, 72 h) of 1.5 µM.

For `COc1ccc(-c2ccc3c(c2O)[C@@H](C)N(C)[C@H](C)C3)c2cc(C)cc(OC)c12`, the IC50 came out at 136 µM in the series on Leishmania donovani; 13.7 µM in series [3]; 0.107 µM in the series with Plasmodium falciparum [5]; 62.8 µM in the series on L6; 55 µM in the series with Trypanosoma cruzi. For the same compound, the selectivity ratio in series [1] was 586. The compound further came in with a concentration giving a half-maximal response (EC50) in series [6] (Homo sapiens, INA-6, 72 h) of 32 µM.

Consider `COc1ccc(-c2ccc3c(c2O)[C@@H](C)N[C@H](C)C3)c2cc(C)cc(OC)c12`, for which the “Ratio IC50” value in series [7] is 2.9. Moreover, the IC50 was > 265 µM in the series on Leishmania donovani; 8.08 µM in series [3]; 5.31 µM with ADR5000 cell line; 0.228 µM in the series with Plasmodium falciparum [5]; 4.02 µM with L6; 1.86 µM with CCRF-CEM [9]. The same compound registered a concentration for half-maximal inhibition (IC50) in the series with Trypanosoma cruzi of 26.3 µM. Besides, the selectivity ratio in [1] worked out at 17.6. Also, the inhibition of growth at 10 µM in the series with CCRF-CEM [8] is < 50%. The EC50 was found to be 19 µM with PBMC and 2.6 µM in series [6] (Homo sapiens, INA-6, 72 h).

In the case of `COc1cccc2c(-c3ccc4c(c3O)[C@@H](C)N[C@H](C)C4)c(C)cc(O)c12` (stereo in doubt; M-11), the concentration for a half-maximal effect (EC50) in the series with PBMC came out at 50 µM; in series [6] (ina-6), 16 µM.
